{"source": "paper PMC4531836", "about": "(Molecular imaging and biology : MIB : the official …, 2015)", "format_in_all_cases": "in vivo, human", "key": {"[1]": {"assay": "Safety / adverse events in patients with prostate cancer", "conditions": "nine patients", "in_short": "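Nine patients received about 320.6 MBq IV after 4–6 h fasting. Vital signs and ECG were recorded before dosing, with pulse oximetry during scanning. Within 2 weeks before and after, they had history, examination, CBC with differential, metabolic panel (BUN, creatinine, alkaline phosphatase, bilirubin, transaminases) and ECG. Follow-up visit or contact came within 30 days. Events were graded by NCI CTCAE.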"}, "Radiation dosimetry": {"assay": "Radiation dosimetry", "in_short": "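Four patients were analysed. Organ VOIs were drawn on longitudinal PET scans. Time-activity data were integrated by fitted single- or double-exponential functions, or numerically with single-exponential extrapolation. Residence times were scaled from CT-derived patient organ masses to reference masses. Absorbed doses used the MIRD S-value schema in OLINDA/EXM. The bladder model assumed 1.5 h voiding, and lens dose was taken as the photon dose to brain.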"}, "[2]": {"assay": "Blood and plasma activity, plasma metabolites, urinary excretion", "in_short": "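Prostate cancer patients received about 320.6 MBq by slow IV push. Venous blood was drawn from the contralateral arm after PET2, PET4 and PET5, and 0.5 ml aliquots of blood and plasma were well-counted. Urine voided after PET4 and PET5 (about 110 and 160 min) was counted. For metabolites, plasma was acetonitrile-precipitated, spiked with unlabelled reference, and run on C18 radio-HPLC in 10% acetonitrile/90% triethylammonium phosphate pH 3.2 at 2 ml/min.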"}, "prostate cancer": {"test_system": "prostate cancer", "assay": "PET/CT tumor uptake", "in_short": "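Sequential PET/CT ran from injection (PET1–PET4), with PET5 at 120 min. Tumour sites were foci at PET5 with uptake above surrounding soft tissue or blood pool. SUVmax was normalised to lean body mass for up to five hottest lesions per patient, using automatic VOIs at 50% activity threshold. Tumour-to-reference ratio was lesion SUVmax over SUVmean of liver, blood pool or muscle.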"}, "[3]": {"assay": "PET biodistribution in patients", "conditions": "visual", "in_short": "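Patients fasted 4–6 h, then received about 320.6 MBq IV (specific activity 107.2 MBq/nmol). Mid-thigh-to-vertex 3D PET/CT with CT attenuation correction followed. Four sequential scans began at injection, at 1, 2, 4 and 4 min per bed. A fifth scan (4 min/bed) ran at 120 min. Two non-blinded nuclear-medicine readers reviewed images visually.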"}}, "note": "“And” between values parts separate entries of the source, which are not always exact repeats. Equal values may be shown once. “Also recorded” adds a separate entry of the source.", "data": [{"smiles": "O=C(O)CCC(NC(=O)NC(CCCCNC(=O)c1ccc([18F])nc1)C(=O)O)C(=O)O", "note": "(stereo not drawn) [[^18F]DCFPyL, 2-(3-(1-carboxy-5-[(6-[^18F]fluoro-pyridine-3-carbonyl)-amino]-pentyl)-ureido)-pentanedioic acid]", "values": [{"measurement": "Radiotracer-related adverse events with monitored heart rate or blood pressure", "setting": "[1]", "value": "no radiotracer-related adverse events"}, {"measurement": "Adverse events", "setting": "[1]; IV bolus average 320.6 MBq", "value": "No major radiotracer-specific adverse events; also recorded: safe to administer"}, {"measurement": "Absorbed dose", "setting": "Radiation dosimetry; Adrenals", "value": "3.11E-02", "unit": "mGy/MBq"}, {"measurement": "Res. time", "setting": "Radiation dosimetry; Adrenals", "value": "3.16E-04 (Bq-h)/Bq"}, {"measurement": "Res. time", "setting": "Radiation dosimetry; Bone marrow (spine)", "value": "5.52E-02 (Bq-h)/Bq"}, {"measurement": "Absorbed dose", "setting": "Radiation dosimetry; Brain", "value": "2.19E-03", "unit": "mGy/MBq"}, {"measurement": "Res. time", "setting": "Radiation dosimetry; Brain", "value": "4.74E-03 (Bq-h)/Bq"}, {"measurement": "Absorbed dose", "setting": "Radiation dosimetry; Breasts", "value": "4.57E-03", "unit": "mGy/MBq"}, {"measurement": "Res. time", "setting": "Radiation dosimetry; Gallbladder", "value": "1.18E-03 (Bq-h)/Bq"}, {"measurement": "Absorbed dose", "setting": "Radiation dosimetry; Gallbladder wall", "value": "1.44E-02", "unit": "mGy/MBq"}, {"measurement": "Res. time", "setting": "Radiation dosimetry; Heart", "value": "1.98E-02 (Bq-h)/Bq"}, {"measurement": "Absorbed dose", "setting": "Radiation dosimetry; Heart wall", "value": "1.29E-02", "unit": "mGy/MBq"}, {"measurement": "Res. time", "setting": "Radiation dosimetry; Heart wall", "value": "6.24E-03 (Bq-h)/Bq"}, {"measurement": "Absorbed dose", "setting": "Radiation dosimetry; Kidneys", "value": "0.0945 mGy/MBq and 9.45E-02 mGy/MBq"}, {"measurement": "Res. time", "setting": "Radiation dosimetry; Kidneys", "value": "2.17E-01 (Bq-h)/Bq"}, {"measurement": "Res. time", "setting": "Radiation dosimetry; LLI", "value": "4.06E-03 (Bq-h)/Bq"}, {"measurement": "Absorbed dose", "setting": "Radiation dosimetry; LLI wall", "value": "1.05E-02", "unit": "mGy/MBq"}, {"measurement": "Absorbed dose", "setting": "Radiation dosimetry; Lacrimal glands", "value": "3.50E-02", "unit": "mGy/MBq"}, {"measurement": "Res. time", "setting": "Radiation dosimetry; Lacrimal glands", "value": "3.86E-04 (Bq-h)/Bq"}, {"measurement": "Absorbed dose", "setting": "Radiation dosimetry; Lens", "value": "1.25E-03", "unit": "mGy/MBq"}, {"measurement": "Res. time", "setting": "Radiation dosimetry; Lens", "value": "4.32E-06 (Bq-h)/Bq"}, {"measurement": "Absorbed dose", "setting": "Radiation dosimetry; Liver", "value": "0.0380 mGy/MBq and 3.80E-02 mGy/MBq"}, {"measurement": "Res. time", "setting": "Radiation dosimetry; Liver", "value": "2.60E-01 (Bq-h)/Bq"}, {"measurement": "Absorbed dose", "setting": "Radiation dosimetry; Lungs", "value": "1.08E-02", "unit": "mGy/MBq"}, {"measurement": "Res. time", "setting": "Radiation dosimetry; Lungs", "value": "3.70E-02 (Bq-h)/Bq"}, {"measurement": "Absorbed dose", "setting": "Radiation dosimetry; Muscle", "value": "6.32E-03", "unit": "mGy/MBq"}, {"measurement": "Res. time", "setting": "Radiation dosimetry; Muscle", "value": "3.07E-01 (Bq-h)/Bq"}, {"measurement": "Absorbed dose", "setting": "Radiation dosimetry; Osteogenic cells", "value": "9.58E-03", "unit": "mGy/MBq"}, {"measurement": "Absorbed dose", "setting": "Radiation dosimetry; Ovaries (hypothetical, all-male cohort)", "value": "8.89E-03", "unit": "mGy/MBq"}, {"measurement": "Absorbed dose", "setting": "Radiation dosimetry; Pancreas", "value": "2.44E-02", "unit": "mGy/MBq"}, {"measurement": "Res. time", "setting": "Radiation dosimetry; Pancreas", "value": "3.05E-03 (Bq-h)/Bq"}, {"measurement": "Absorbed dose", "setting": "Radiation dosimetry; Parotid glands", "value": "2.68E-02", "unit": "mGy/MBq"}, {"measurement": "Res. time", "setting": "Radiation dosimetry; Parotid glands", "value": "1.19E-02 (Bq-h)/Bq"}, {"measurement": "Absorbed dose", "setting": "Radiation dosimetry; Red marrow", "value": "0.01 mGy/MBq and 1.04E-02 mGy/MBq"}, {"measurement": "Res. time", "setting": "Radiation dosimetry; Remainder of body", "value": "7.11E-01 (Bq-h)/Bq"}, {"measurement": "Absorbed dose", "setting": "Radiation dosimetry; Skin", "value": "4.05E-03", "unit": "mGy/MBq"}, {"measurement": "Absorbed dose", "setting": "Radiation dosimetry; Small intestine", "value": "9.13E-03", "unit": "mGy/MBq"}, {"measurement": "Absorbed dose", "setting": "Radiation dosimetry; Spleen", "value": "1.85E-02", "unit": "mGy/MBq"}, {"measurement": "Res. time", "setting": "Radiation dosimetry; Spleen", "value": "2.07E-02 (Bq-h)/Bq"}, {"measurement": "Res. time", "setting": "Radiation dosimetry; Stomach", "value": "1.07E-02 (Bq-h)/Bq"}, {"measurement": "Absorbed dose", "setting": "Radiation dosimetry; Stomach wall", "value": "1.16E-02", "unit": "mGy/MBq"}, {"measurement": "Absorbed dose", "setting": "Radiation dosimetry; Submandibular glands", "value": "0.0387 mGy/MBq and 3.87E-02 mGy/MBq"}, {"measurement": "Res. time", "setting": "Radiation dosimetry; Submandibular glands", "value": "6.95E-03 (Bq-h)/Bq"}, {"measurement": "Absorbed dose", "setting": "Radiation dosimetry; Testes", "value": "1.01E-02", "unit": "mGy/MBq"}, {"measurement": "Res. time", "setting": "Radiation dosimetry; Testes", "value": "1.76E-03 (Bq-h)/Bq"}, {"measurement": "Absorbed dose", "setting": "Radiation dosimetry; Thymus", "value": "5.56E-03", "unit": "mGy/MBq"}, {"measurement": "Absorbed dose", "setting": "Radiation dosimetry; Thyroid", "value": "8.56E-03", "unit": "mGy/MBq"}, {"measurement": "Res. time", "setting": "Radiation dosimetry; Thyroid", "value": "2.34E-04 (Bq-h)/Bq"}, {"measurement": "Res. time", "setting": "Radiation dosimetry; Total body", "value": "1.96E+00 (Bq-h)/Bq"}, {"measurement": "Res. time", "setting": "Radiation dosimetry; ULI", "value": "2.20E-02 (Bq-h)/Bq"}, {"measurement": "Absorbed dose", "setting": "Radiation dosimetry; ULI wall", "value": "1.67E-02", "unit": "mGy/MBq"}, {"measurement": "Res. time", "setting": "Radiation dosimetry; Urinary bladder contents", "value": "2.60E-01 (Bq-h)/Bq"}, {"measurement": "Absorbed dose", "setting": "Radiation dosimetry; Urinary bladder wall, voiding interval 1.5 h", "value": "0.0864 mGy/MBq and 8.64E-02 mGy/MBq"}, {"measurement": "Absorbed dose", "setting": "Radiation dosimetry; Uterus (hypothetical, all-male cohort)", "value": "1.15E-02", "unit": "mGy/MBq"}, {"measurement": "Effective dose", "setting": "Radiation dosimetry; four patients, OLINDA/EXM", "value": 0.0165, "unit": "mSv/MBq"}, {"measurement": "Radiation dose in the whole body and radiosensitive organs", "setting": "Radiation dosimetry; whole body, red marrow, gonads, breasts", "value": "≤ 0.01", "unit": "mGy/MBq"}, {"measurement": "Red cell binding", "setting": "[2]; 86 and 137 min post-injection", "value": "non-detectable"}, {"measurement": "Red cell binding", "setting": "[2]; 20 min post-injection", "value": "negligible"}, {"measurement": "Average urinary excretion of the radiotracer", "setting": "[2]; by 2 h post-injection", "value": 11, "unit": "%"}, {"measurement": "Urinary excretion of the radiotracer, range", "setting": "[2]; by 2 h post-injection", "value": "6–15%"}, {"measurement": "Average urinary excretion of the radiotracer", "setting": "[2]; by 3 h post-injection", "value": 16, "unit": "%"}, {"measurement": "Urinary excretion of the radiotracer, range", "setting": "[2]; by 3 h post-injection", "value": "8–21%"}, {"measurement": "Radiotracer metabolites in plasma (radio-HPLC)", "setting": "[2]; three patients, up to 173 min post-injection", "value": "all plasma activities were in the form of unmetabolized radioligand; also recorded: no metabolism"}, {"measurement": "SUVmax, individual lesions", "setting": "prostate cancer; PET4 and PET5, approximately 1 and 2 h post-radiotracer injection", "value": "greater than 100"}, {"measurement": "SUVmax, highest uptake at a site of primary disease", "setting": "prostate cancer; PET5 (120 min post-injection)", "value": 71.6}, {"measurement": "SUVmax, most avid bone lesions", "setting": "prostate cancer; PET5 (120 min post-injection)", "value": 102.0}, {"measurement": "SUVmax, most avid lymph node lesion", "setting": "prostate cancer; PET5 (120 min post-injection)", "value": 100.3}, {"measurement": "SUVmax in putative sites of prostate cancer (highest, some lesions)", "setting": "prostate cancer; SUVmax normalized to lean body mass", "value": "> 100"}, {"measurement": "Radiotracer uptake in the brain", "setting": "[3]", "value": "No radiotracer uptake"}]}]}
